According to ChEMBL document CHEMBL4138106, “Indole-coumarin-thiadiazole hybrids: An appraisal of their MCF-7 cell growth inhibition, apoptotic, antimetastatic and computational Bcl-2 binding potential” (Eur J Med Chem, 2017):
Activity calls are given as the source filed them. The calls are words filed in the database; no cut-off is given here.

What was measured:
MCF7 [1] = experiment: Cytotoxicity against human MCF7 cells assessed as growth inhibition after 48 hrs by MTT assay; format: functional, cell-based; settings: MCF7, 48 h
Method in brief: (§1)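 Cells grown in DMEM with 10% FBS plus antibiotics at 37 °C under 5% CO2. 5×10^3 cells/well seeded and cultured overnight, then exposed to a range of concentrations for 48 h. Working dilutions made in DMEM from 25 mM DMSO stocks, with DMSO vehicle controls and vincristine as positive control. MTT at 1 mg/mL for 4 h, formazan dissolved in DMSO, A570. Viability taken relative to vehicle after blank subtraction.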

Vero = experiment: Cytotoxicity against African green monkey Vero cells assessed as growth inhibition after 48 hrs by MTT assay; format: cell-based; settings: Chlorocebus sabaeus; method in brief: as §1
MCF7 [2] = experiment: Induction of apoptosis in human MCF7 cells assessed as deviations in cell morphology at 10 uM after 24 hrs by Acridine orange-ethidium bromide dual staining based fluorescence microscopic analysis; format: functional
MCF7 [3] = experiment: Induction of apoptosis in human MCF7 cells assessed as loss of cell membrane integrity at 10 uM after 24 hrs by Acridine orange-ethidium bromide dual staining based fluorescence microscopic analysis; format: functional
MCF7 [4] = experiment: Induction of apoptosis in human MCF7 cells assessed as cell shrinkage at 10 uM after 24 hrs by Acridine orange-ethidium bromide dual staining based fluorescence microscopic analysis; format: functional
MCF7 [5] = experiment: Induction of apoptosis in human MCF7 cells assessed as formation of apoptotic body at 10 uM after 24 hrs by Acridine orange-ethidium bromide dual staining based fluorescence microscopic analysis; format: functional, cell-based
MCF7 [6] = experiment: Induction of apoptosis in human MCF7 cells assessed as early apoptotic cells at 10 uM after 24 hrs by Acridine orange-ethidium bromide dual staining based fluorescence microscopic analysis; format: functional, cell-based
Method in brief: (§2)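 MCF-7 cells in 96-well plates exposed to test compound for 24 h at 37 °C in 5% CO2. Gross morphology first checked by phase contrast. Medium then removed and acridine orange (7.5 μg)/ethidium bromide (25 μg) stain added. Cells viewed by fluorescence microscopy through an FITC filter and scored as viable, early apoptotic, late apoptotic or nonviable by colour and nuclear form, against vehicle control.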

MCF7 [7] = experiment: Induction of apoptosis in human MCF7 cells assessed as condensed chromatin formation at 10 uM after 24 hrs by Acridine orange-ethidium bromide dual staining based fluorescence microscopic analysis; format: functional, cell-based; method in brief: as §2
MCF7 [8] = experiment: Induction of apoptosis in human MCF7 cells assessed as late apoptotic cells at 10 uM after 24 hrs by Acridine orange-ethidium bromide dual staining based fluorescence microscopic analysis; format: functional, cell-based; method in brief: as §2
MCF7 [9] = experiment: Induction of apoptosis in human MCF7 cells assessed as condensed nuclei formation at 10 uM after 24 hrs by Acridine orange-ethidium bromide dual staining based fluorescence microscopic analysis; format: functional, cell-based; method in brief: as §2
MCF7 [10] = experiment: Induction of apoptosis in human MCF7 cells assessed as fragmented nuclei formation at 10 uM after 24 hrs by Acridine orange-ethidium bromide dual staining based fluorescence microscopic analysis; format: functional, cell-based; method in brief: as §2
MCF7 [11] = experiment: Induction of apoptosis in human MCF7 cells assessed as dead cells at 10 uM after 24 hrs by Acridine orange-ethidium bromide dual staining based fluorescence microscopic analysis; format: functional, cell-based; method in brief: as §2
MCF7 [12] = experiment: Induction of apoptosis in human MCF7 cells assessed as nuclear chromatin condensation at 10 uM after 24 hrs by Hoechst 33342 staining based bright blue field inverted fluorescence microscopic analysis; format: functional, cell-based
Method in brief: (§3)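 Treated MCF-7 cells were incubated for 10 min with Hoechst 33342 stock diluted 1:2,000 in PBS. Nuclei were examined by inverted fluorescence microscopy for condensation and fragmentation, compared with vehicle-control cells.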

MCF7 [13] = experiment: Induction of apoptosis in human MCF7 cells assessed as nuclear fragmented DNA formation at 10 uM after 24 hrs by Hoechst 33342 staining based bright blue field inverted fluorescence microscopic analysis; format: functional, cell-based; method in brief: as §3
MCF7 [14] = experiment: Induction of apoptosis in human MCF7 cells assessed as late apoptotic cells at 10 uM after 24 hrs by fluorescein-12-dUTP/propidium iodide staining based TUNEL assay; format: functional, cell-based
Method in brief: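 About 1×10^5 MCF-7 cells/well in 24-well plates treated for 24 h. Cells fixed in 4% paraformaldehyde and permeabilized with 0.2% Triton X-100. Labelled with 50 µM fluorescein-12-dUTP and rTdT for 1 h at 37 °C, stopped with 2×SSC, counterstained with 1 mg/mL propidium iodide. Green TUNEL-positive nuclei scored by fluorescence microscopy.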

MCF7 [15] = experiment: Induction of apoptosis in human MCF7 cells assessed as reduction in cell volume at 10 uM after 24 hrs by APOPercentage dye based light microscopic analysis; format: functional
Method in brief: (§4)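 1×10^4 MCF-7 cells grown 48 h to sub-confluence in 96-well plates, then exposed for 24 h. Medium replaced with medium containing APOPercentage dye (phosphatidylserine exposure) for 1 h. Purple-red cells imaged by light microscopy. Cells then lysed and released dye read at 550 nm, against vehicle control.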

MCF7 [16] = experiment: Induction of apoptosis in human MCF7 cells assessed as chromatin condensation at 10 uM after 24 hrs by APOPercentage dye based light microscopic analysis; format: functional, cell-based; method in brief: as §4
MCF7 [17] = experiment: Induction of apoptosis in human MCF7 cells assessed as expression in caspase 2 at 10 uM after 24 hrs by spectrofluorimetric analysis; format: functional, cell-based
Method in brief: (§5)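 Initiator caspases 2, 8 and 9 measured in MCF-7 cells after 24 h exposure to 10 μM, using a fluorogenic caspase profiling kit (ex 380/em 460 nm). Signals normalized to vehicle control, set as 1, and expressed as fold change. Mean ± SD of three independent trials.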

MCF7 [18] = experiment: Induction of apoptosis in human MCF7 cells assessed as expression in caspase 8 at 10 uM after 24 hrs by spectrofluorimetric analysis; format: functional, cell-based; method in brief: as §5
MCF7 [19] = experiment: Induction of apoptosis in human MCF7 cells assessed as expression in caspase 9 at 10 uM after 24 hrs by spectrofluorimetric analysis; format: functional, cell-based; method in brief: as §5
MCF7 [20] = experiment: Inhibition of cell migration of human MCF7 cells after 24 hrs by inverted microscopy based monolayer wound healing migration assay; format: functional
Method in brief: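 About 1×10^5 MCF-7 cells/well grown in DMEM to 80% confluence, then a single scratch made. Debris washed off with PBS and cells treated with test compound, with vincristine as positive control and a vehicle control. Wound gap imaged at 0, 24 and 48 h by inverted microscopy with a stage and eyepiece micrometer. Run in triplicate.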

C/C(=N/c1nnc(Cc2c[nH]c3ccccc23)s1)c1cc2cc(Br)ccc2oc1=O
IC50 (MCF7 [1]): 82.1 µM | IC50 (Vero): 113 µM

C/C(=N/c1nnc(CCCc2c[nH]c3ccccc23)s1)c1cc2cc(Br)ccc2oc1=O
IC50 (MCF7 [1]): 8.01 µM | IC50 (Vero): 116 µM | Activity (MCF7 [2]): Active | Activity (MCF7 [3]): Active | Activity (MCF7 [4]): Active | Activity (MCF7 [5]): Active | Activity (MCF7 [6]): Active | Activity (MCF7 [7]): Active | Activity (MCF7 [8]): Active | Activity (MCF7 [9]): Active | Activity (MCF7 [10]): Active | Activity (MCF7 [11]): Active | Activity (MCF7 [12]): Active | Activity (MCF7 [13]): Active | Activity (MCF7 [14]): Active | Activity (MCF7 [15]): Active | Activity (MCF7 [16]): Active | Activity (MCF7 [17]): inactive | Activity (MCF7 [18]): Active | Activity (MCF7 [19]): Active | inhibition (MCF7 [20]): Active

C/C(=N/c1nnc(CCc2c[nH]c3ccccc23)s1)c1cc2cc(Br)ccc2oc1=O
IC50 (MCF7 [1]): 36.1 µM | IC50 (Vero): 43.1 µM
